Bioassay records as filed in PubChem BioAssay.
KCNK3 block = human KCNK3 channel inhibition, primary screen. CHO-KCNK3 thallium flux, FluxOR fluorescence; active compounds read low. B-score at 10 µM. 340,000 tested, 0.84% active;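 active means B-score under library mean minus 4 SD, starting fluorescence ratio at most library mean plus 5 SD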;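 further: more negative B-score means stronger inhibition of thallium flux through KCNK3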
Kir21 inh = Kir2.1 (mouse) channel inhibition; B-score at 10 µM; HEK293-Kir2.1, FluxOR thallium flux fluorescence; active compounds read low; P35561; AID 1672; 310,000 tested, 0.85% active;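 active means fluorescence ratio B-score at or below minus 3 SD of library scores, with starting-brightness B-score within 2 SD, cut at about -4.2 in these data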;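 further: channel flux triggered by added potassium and thallium sulfate stimulus; B-score of peak minus minimum fluorescence over baseline after thallium stimulus; more negative B-score means stronger Kir2.1 block with less thallium influx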
KCNQ1 pot = potentiators or activators of human KCNQ1 potassium channel. CHO-K1 KCNQ1, thallium flux FluxOR fluorescence; active compounds read high. 310,000 tested, 0.35% active. B-score at 10 µM;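 active means fluorescence ratio B-score, a plate-corrected score, at least three library SD, with initial intensity B-score within 5 SD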
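System: Stable KCNQ1 CHO-K1 line | Incubation: 90 min dye loading and 20 min compound exposure, both at room temperature | Measure: Ratio B score | Medium: Assay buffer for compound exposure, DMSO matched across wells | Compound dosing: Single-concentration screen | Probe or stimulus: K+/Tl+ depolarizing stimulus | Measured by: Kinetic FluxOR fluorescence, 10 s baseline plus 110 s post-stimulus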
hERG rescue = shields human hERG channel from block by proarrhythmic agents. Q12809. CHO-hERG, FluxOR thallium flux, dofetilide IC70 present. activation (rescue from dofetilide block), less the hit threshold, % at 10 µM. 310,000 tested, 0.51% active. AID 1511;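 active means activation above the mean of controls blocked by dofetilide plus 5 SD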;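 further: thallium influx through hERG after potassium depolarization seen as dye fluorescence rise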
Target sequence (Q12809 whole entry, looked up): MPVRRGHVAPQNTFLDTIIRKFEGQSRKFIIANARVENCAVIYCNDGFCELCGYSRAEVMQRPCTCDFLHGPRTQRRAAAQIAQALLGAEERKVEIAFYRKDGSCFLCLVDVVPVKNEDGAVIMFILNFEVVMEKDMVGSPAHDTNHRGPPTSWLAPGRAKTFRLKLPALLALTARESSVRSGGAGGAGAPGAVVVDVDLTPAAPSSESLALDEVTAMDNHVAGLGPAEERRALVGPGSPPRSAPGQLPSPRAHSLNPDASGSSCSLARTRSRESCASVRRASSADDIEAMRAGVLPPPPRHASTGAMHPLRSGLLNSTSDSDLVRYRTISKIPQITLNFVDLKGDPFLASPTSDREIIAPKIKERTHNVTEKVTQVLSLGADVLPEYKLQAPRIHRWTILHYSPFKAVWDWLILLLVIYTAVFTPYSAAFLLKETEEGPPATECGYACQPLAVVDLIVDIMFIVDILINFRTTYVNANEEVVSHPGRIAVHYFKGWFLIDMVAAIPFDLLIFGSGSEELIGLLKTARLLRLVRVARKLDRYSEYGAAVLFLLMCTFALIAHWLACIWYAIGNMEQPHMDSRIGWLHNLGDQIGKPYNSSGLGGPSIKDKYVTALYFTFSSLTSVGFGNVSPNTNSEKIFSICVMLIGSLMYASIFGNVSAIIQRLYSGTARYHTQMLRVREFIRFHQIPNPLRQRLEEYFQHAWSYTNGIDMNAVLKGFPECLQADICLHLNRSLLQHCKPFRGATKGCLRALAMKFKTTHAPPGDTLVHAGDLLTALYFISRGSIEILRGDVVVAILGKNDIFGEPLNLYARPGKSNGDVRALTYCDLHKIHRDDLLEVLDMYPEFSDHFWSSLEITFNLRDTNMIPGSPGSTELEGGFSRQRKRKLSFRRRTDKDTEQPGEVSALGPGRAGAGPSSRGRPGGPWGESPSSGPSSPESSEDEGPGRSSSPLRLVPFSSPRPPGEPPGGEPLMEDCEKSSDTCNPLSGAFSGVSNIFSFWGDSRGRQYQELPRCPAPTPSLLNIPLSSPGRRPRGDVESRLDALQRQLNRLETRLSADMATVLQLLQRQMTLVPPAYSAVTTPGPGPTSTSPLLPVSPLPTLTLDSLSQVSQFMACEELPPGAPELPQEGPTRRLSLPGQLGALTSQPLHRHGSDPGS
KCNQ1 inh = human KCNQ1 channel inhibition. AID 2642. B-score at 10 µM. CHO-K1 KCNQ1, FluxOR thallium flux fluorescence; active compounds read high. P51787. 310,000 tested, 1.3% active;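 active means compounds whose thallium flux B-score, printed positive for inhibition, exceeds three library SD while starting fluorescence stays within three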;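 further: channel opened by potassium depolarization with thallium stimulus after 20 min compound exposure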
KCNK9 inh = blocks the human KCNK9 two-pore domain potassium channel; AID 488922; 310,000 tested, 1.2% active; B-score at 10 µM; HEK293 KCNK9, FluxOR thallium flux fluorescence; active compounds read low;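 active means ratio B-score over 3 SD below the library mean, with starting fluorescence within 5 SD of its mean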;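 further: negative B-score means less thallium flux so channel inhibition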
Numbers without * were called inactive; i = inactive; / = not tested or not shown. The list is not random: actives were taken first. Their share in the collection is about 3.7%.

SMILES | KCNK3 block | Kir21 inh | KCNQ1 pot | hERG rescue | KCNQ1 inh | KCNK9 inh
c1ccc(Nc2ncnc3c2oc2ccccc23)cc1 | i | -0.38 | i | -6 | i | i
COc1cc(OC)c(OC)cc1CN1CCN(Cc2ccc(SC)cc2)CC1 | i | -5.5* | i | -6 | i | i
COC(=O)c1ccc(Oc2ccc(S(=O)(=O)N3CCCCC3)cc2N)cc1 | i | 2.9 | i | -4 | i | i
O=C(c1cc(-c2ccccc2Cl)nc2ccccc12)N1CCN(c2ccccn2)CC1 | i | / | / | / | / | /
CC1CC(C)CN(C(=O)c2ccc(S(=O)(=O)N3CCCC3)cc2)C1 (configuration not stated) | i | 1.6 | i | 1 | i | i
COc1ccc(N(C(=O)CNC(=O)c2cccs2)C(C(=O)NCC2CCCO2)c2ccccc2)cc1 (configuration not stated) | i | 0.94 | i | -21 | i | i
Cc1cc2ccccn2c1C(=S)NC(=O)c1ccccc1 | i | 1.3 | 26* | 34* | i | i
COc1ccc(/C(O)=C/c2nc3ccc(C(=O)NCCc4cccc(C)c4)cc3[nH]c2=O)cc1OC | i | 0.51 | i | -12 | i | -8*
CC1CCc2c(sc3nc(C4CC4)nc(N4CCN(C(=O)c5ccco5)CC4)c23)C1 (configuration not stated) | i | 1.9 | i | 3 | 6* | i
CCOc1ccc(CNS(=O)(=O)c2c(C(=O)N3CCCC3)c(C)n(C)c2C)cc1OC | i | -0.61 | i | -9 | i | i
CC1=NN(Cc2ccccc2)C(=O)C1C(c1ccc(Cl)cc1)C(C#N)C#N (configuration not stated) | i | -5.5* | i | -14 | i | i
CCCOc1ccc(/C=C/C(=O)Nc2ccc([N+](=O)[O-])cc2)cc1 | i | -0.67 | i | -16 | 7* | i
Cc1noc(C)c1CSc1nc2ccccc2n1CCc1ccccc1 | i | -7.2* | i | -15 | i | i
COc1ccc(CCC(=O)Nc2cc(S(C)(=O)=O)ccc2Cl)cc1 | i | -1.5 | i | -4 | i | i
C=CCNc1nc(Cl)nc(Nc2ccc([N+](=O)[O-])cc2)n1 | i | 0.21 | i | -2 | i | i
CC1CCN(CC(=O)N(C)c2c(N)n(Cc3ccccc3)c(=O)[nH]c2=O)CC1 | i | / | / | / | / | /
COc1ccc(OC)c(C2=C/C(=C/c3ccccn3)C(=O)O2)c1 | i | -1.4 | i | -15 | i | -7.6*
O=C(COC(=O)C1C2CC3OC(=O)C1C3C2)Nc1ccc(Cl)cc1 (configuration not stated) | i | 2.3 | 17* | 12* | i | i
O=c1c2ccccc2ncn1-c1ccc([N+](=O)[O-])cc1Cl | i | -0.71 | i | -1 | i | i
CCNc1nc(NC(C)C)nc(N(C#N)CCOc2ccc(Cl)cc2Cl)n1 | -11* | -1.3 | i | -6 | i | -7.5*
CCOC(=O)CNC(=O)CSc1nc(Cc2cccs2)nc2ccccc12 | i | -2.8 | i | 5.2* | i | i
Clc1nssc1=Nc1ccc(Br)cc1 | i | -1.1 | i | -10 | i | i
CCN(CC)CCn1c(=N)n(CC(O)COc2cccc(C)c2)c2ccccc21 (configuration not stated) | i | -7.9* | i | -20 | i | i
Cc1ccc(S(=O)(=O)N2CCOCC2)cc1NC(=O)COC(=O)c1cccnc1Cl | i | 0.17 | i | 35* | i | i
CCOC(=O)c1c(C)[nH]c(C)c1C(=O)COC(=O)CCc1ccccc1 | i | / | / | / | / | /
SMILES | KCNK3 block | Kir21 inh | KCNQ1 pot | hERG rescue | KCNQ1 inh | KCNK9 inh
N#C/C(=C\C=C\c1ccccc1[N+](=O)[O-])C(=O)NCc1ccccc1 | i | -0.06 | i | -14 | i | i
COc1cccc(CC(=O)Nc2nc(-c3cc(OC)ccc3OC)cs2)c1 | i | 0.01 | i | -13 | i | i
CC(=O)N1c2ccccc2Sc2ccccc21 | i | -1.3 | i | -5 | i | i
COc1ccc(OCC(=O)Nc2cc(OC)ccc2N2CCCCC2)cc1 | i | 1.3 | i | -4 | i | -7.9*
CCOc1ccccc1NC(=O)C(=O)CC(=O)c1cccc(OC)c1 | i | 0.81 | 16* | 12* | i | i
COC(=O)COc1cc(OCC(=O)OC)c2c(C)c(Cl)c(=O)oc2c1 | i | 0.69 | i | -5 | i | i
NS(=O)(=O)c1ccc(CCNC(=O)Cc2ccc(S(=O)(=O)N3CCOCC3)s2)cc1 | i | -1.5 | i | -12 | i | i
N/C(=N\O)c1ccc(NC(=O)c2cccs2)cc1 | i | 0.13 | i | 46* | i | i
CCN(CC)C1CC(=O)N(c2cccc(Cl)c2)C1=O (configuration not stated) | i | 0.16 | i | -11 | i | i
O=C(NCc1ccco1)c1cccc(NS(=O)(=O)c2cccc(F)c2)c1 | i | -0.39 | i | -6 | i | i
O=c1[nH]c(SCCOc2ccccc2F)nc2ccccc12 | i | 0.34 | i | -19 | i | i
O=C(Nc1oc2ccc(Cl)cc2c(=O)c1-c1ccc(F)cc1)c1ccco1 | i | -0.02 | i | -5 | i | i
CC(C)(C)OC(=O)NCCc1nnc(SCc2ccccc2)o1 | i | -6.1* | i | -8 | i | i
N#CC1(NC(=O)COc2ccccc2[N+](=O)[O-])CCCCC1 | i | 1.1 | i | -7 | i | i
CC(Sc1ccsc1[N+](=O)[O-])C(=O)NCc1ccco1 (configuration not stated) | i | -1.2 | i | -1 | i | -7.7*
Cc1ccc(NC(=O)c2ccc3c(c2)OCO3)cc1Cl | i | 0.77 | i | 13* | i | i
CC(C)c1cc(CNC(=O)C2CCC(=O)N(CCc3ccc(Cl)cc3)C2)on1 (configuration not stated) | i | 0.01 | i | -3 | i | i
NCC(O)(c1ccc(Cl)cc1)c1ccc(Cl)cc1 | i | -3.1 | i | -17 | i | i
